In brackets after ≈: the same amount, converted by molar mass. Activity calls are given as the source filed them. No cut-off for these calls is given here. Positions of bridges follow the written chain, without caps; N, C: chain ends. Residues, ends and D or L forms follow the SMILES beside them.
How the values were obtained:
Enterococcus faecalis = assay: Antibacterial activity against Enterococcus faecalis ATCC 19433; format: functional, organism-based
Staphylococcus aureus = assay: Antibacterial activity against Staphylococcus aureus ATCC 6538; format: functional, organism-based
Escherichia coli [1] = assay: Antibacterial activity against Escherichia coli MC4100 up to 250 uM after 24 hrs by liquid growth inhibition assay; format: functional, organism-based
Summary of the method: (§1)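 Liquid broth microdilution in LB. Peptide stocks were made in 20% methanol/water (1 or 2.5 mM), then serially doubled in water to final 0.01–100 or 0.5–250 µM. Inoculum was diluted to OD620 0.02–0.05. Plates ran 24 h at 37 °C and were read at OD620. MIC was the lowest concentration giving 100% growth inhibition (0.05 AU). Triplicate wells, three repeat experiments.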

Escherichia coli [2] = assay: Antibacterial activity against Escherichia coli DH5alpha up to 250 uM after 24 hrs by liquid growth inhibition assay; format: functional, organism-based; conditions: DH5[alpha]; summary of the method: as §1
[3] = test system: Salmonella enterica subsp. enterica serovar Choleraesuis; assay: Antibacterial activity against Salmonella choleraesuis ATCC 10708 up to 250 uM after 24 hrs by liquid growth inhibition assay; format: functional
Salmonella paratyphi = assay: Antibacterial activity against Salmonella paratyphi up to 250 uM after 24 hrs by liquid growth inhibition assay; format: functional, organism-based; conditions: Salmonella enterica subsp. enterica serovar Paratyphi A
[4] = test system: Salmonella enterica subsp. enterica serovar Montevideo; assay: Antibacterial activity against Salmonella montevideo 20 up to 250 uM after 24 hrs by liquid growth inhibition assay; format: functional; summary of the method: as §1
[5] = test system: Salmonella enterica subsp. enterica serovar Heidelberg; assay: Antibacterial activity against Salmonella heidelberg ATCC 8326 up to 250 uM after 24 hrs by liquid growth inhibition assay; format: functional; summary of the method: as §1
Salmonella typhimurium [6] = assay: Antibacterial activity against Salmonella Typhimurium ATCC 13311 up to 250 uM after 24 hrs by liquid growth inhibition assay; format: functional, organism-based; conditions: Salmonella enterica subsp. enterica serovar Typhimurium; summary of the method: as §1
Salmonella typhimurium [7] = assay: Antibacterial activity against Salmonella Typhimurium AFLB 25 up to 250 uM after 24 hrs by liquid growth inhibition assay; format: functional, organism-based; conditions: Salmonella enterica subsp. enterica serovar Typhimurium; summary of the method: as §1
Salmonella enteritidis [8] = assay: Antibacterial activity against Salmonella enteritidis AFLB 81 up to 250 uM after 24 hrs by liquid growth inhibition assay; format: functional, organism-based; conditions: Salmonella enterica subsp. enterica serovar Enteritidis; summary of the method: as §1
Salmonella enteritidis [9] = assay: Antibacterial activity against Salmonella enteritidis AFLB 41 up to 250 uM after 24 hrs by liquid growth inhibition assay; format: functional, organism-based; conditions: Salmonella enterica subsp. enterica serovar Enteritidis; summary of the method: as §1
Salmonella enteritidis [10] = assay: Antibacterial activity against Salmonella enteritidis AFLB 11 up to 250 uM after 24 hrs by liquid growth inhibition assay; format: functional, organism-based; conditions: Salmonella enterica subsp. enterica serovar Enteritidis; summary of the method: as §1
Salmonella enteritidis [11] = assay: Antibacterial activity against Salmonella enteritidis ATCC 13076 up to 250 uM after 24 hrs by liquid growth inhibition assay; format: functional, organism-based; conditions: Salmonella enterica subsp. enterica serovar Enteritidis; summary of the method: as §1
Salmonella enteritidis [12] = assay: Antibacterial activity against Salmonella enteritidis PT8 up to 250 uM after 24 hrs by liquid growth inhibition assay; format: functional, organism-based; conditions: Salmonella enterica subsp. enterica serovar Enteritidis; summary of the method: as §1
[13] = test system: Salmonella enterica subsp. enterica serovar Newport; assay: Antibacterial activity against Salmonella newport clinical isolate up to 250 uM after 24 hrs by liquid growth inhibition assay; format: functional; summary of the method: as §1
[14] = Cytotoxicity against human MCF7 cells assessed as cell viability at 0.3 to 100 uM after 24 hrs by MTT assay; format: cell-based; conditions: read-out: Activity
Summary of the method: (§2)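 MTT assay. MDA-MB-435 cells were kept in RPMI 1640 and MCF7 cells in DMEM, both with 10% FBS, penicillin and streptomycin, at 37 °C and 5% CO2. Cells were seeded at 1×10^4/well and grown 24 h. Samples came from 1 mM stocks in 10% DMSO/water, twofold diluted to 0.3125–100 µM, and applied for 24 h. MTT (5 mg/mL) was added for 3.5 h, then DMSO solubilization and A570. Viability is relative to untreated cells; triplicate, mean.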

[15] = Cytotoxicity against human MDA-MB-435 cells assessed as cell viability at 0.3 to 100 uM after 24 hrs by MTT assay; format: cell-based; conditions: read-out: Activity; summary of the method: as §2
[16] = Stability of the compound at 200 uM after overnight incubation by spot on lawn method in the presence of chymotrypsin; format: ADME
[17] = Stability of the compound at 150 uM after 30 mins by RP-HPLC analysis in the presence of pepsin; format: ADME; conditions: 0.5 h
Summary of the method: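 Peptide (150 µM) was incubated at 37 °C with pepsin (4% w/w) in 0.1 N HCl. Aliquots taken at 0 and 30 min were quenched into 0.1 N NaOH/70% methanol and centrifuged. Supernatant was analysed by C18 RP-HPLC (15–50% isopropanol/water, 0.05% TFA, 35 min, UV 220 nm). Fragments were identified by MALDI-TOF.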

[18] = Bactericidal activity against Salmonella newport clinical isolate after 24 hrs; format: functional, Salmonella enterica subsp. enterica serovar Newport; conditions: Salmonella enterica
Summary of the method: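 For MBC, 10 µL from each clear well of the 24 h, 37 °C LB broth-dilution plate was spread on LB agar and incubated 24 h at 37 °C. MBC was the lowest concentration giving no growth on agar.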

[19] = Antibacterial activity against Salmonella newport clinical isolate after 24 hrs by liquid growth inhibition assay; format: functional, Salmonella enterica subsp. enterica serovar Newport; conditions: Salmonella enterica; summary of the method: as §1
[20] = test system: Salmonella enterica subsp. enterica serovar Newport; assay: Inhibition of oxygen consumption in Salmonella newport clinical isolate at 30 uM after 35 mins by Gilson Clarke oxygraph analysis; format: functional
Summary of the method: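 Cells were held 35 min at 37 °C with peptide at the stated concentration. Respiration rate over the next 5 min was measured polarographically with a Clark electrode oxygraph at 37 °C. Results are percent of a peptide-free control; three independent experiments, mean ± SD.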

[21] = Thermostability in boiling water after 3 hrs; format: physicochemical; conditions: buffer

Structure (SMILES) | Activity (Enterococcus faecalis) | Activity (Staphylococcus aureus) | Activity (Escherichia coli [1]) | Activity (Escherichia coli [2]) | Activity [3] | Activity (Salmonella paratyphi) | Activity [4] | Activity [5] | Activity (Salmonella typhimurium [6]) | Activity (Salmonella typhimurium [7]) | Activity (Salmonella enteritidis [8]) | Activity (Salmonella enteritidis [9]) | Activity (Salmonella enteritidis [10]) | Activity (Salmonella enteritidis [11]) | Activity (Salmonella enteritidis [12]) | Activity [13] | viability at 24 h, up to 100 µM [14] [%] | viability at 24 h, up to 100 µM [15] [%] | also measured
CC[C@H](C)[C@H](NC(=O)CNC(=O)[C@@H](NC(=O)[C@H](Cc1ccccc1)NC(=O)[C@H](Cc1ccc(O)cc1)NC(=O)[C@@H]1CSSC[C@H](N)C(=O)NCC(=O)N[C@@H](C)C(=O)N[C@@H](CCCCN)C(=O)N[C@@H](Cc2cnc[nH]2)C(=O)N[C@@H](C(C)C)C(=O)N2CCC[C@H]2C(=O)N1)C(C)C)C(=O)NCC(=O)N[C@H](C(=O)N1CCC[C@H]1C(=O)N[C@H](C(=O)N[C@@H](CO)C(=O)N[C@@H](Cc1ccccc1)C(=O)N[C@@H](CCC(=O)O)C(=O)O)[C@@H](C)CC)[C@@H](C)O (H-CGAKHVPCYFVGIGTPISFE-OH; disulfide 1-8) | inactive | inactive | inactive | inactive | inactive | inactive | inactive | inactive | inactive | inactive | inactive | inactive | inactive | inactive | inactive | inactive | 75 |  | 
CC[C@H](C)[C@@H]1NC(=O)[C@@H]2CCCN2C(=O)CNC(=O)CNC(=O)[C@H](CCCNC(=N)N)NC(=O)CNC(=O)[C@H](C(C)C)NC(=O)[C@H](Cc2ccccc2)NC(=O)[C@H](Cc2ccc(O)cc2)NC(=O)[C@@H]2CSSC[C@H](NC(=O)[C@H](CCC(=O)O)NC1=O)C(=O)NCC(=O)N[C@@H](C)C(=O)NCC(=O)N[C@@H](Cc1cnc[nH]1)C(=O)N[C@@H](C(C)C)C(=O)N1CCC[C@H]1C(=O)N2 (cyclo(AGHVPCYFVGRGGPIECG); disulfide 6-17) | inactive | inactive | inactive | inactive | inactive | inactive | inactive | inactive | inactive | inactive | inactive | inactive | inactive | inactive | inactive | inactive | > 90 | > 90 | 
CC[C@H](C)[C@H](NC(=O)[C@@H]1CCCN1C(=O)[C@@H](NC(=O)CNC(=O)[C@H](CCCNC(=N)N)NC(=O)CNC(=O)[C@@H](NC(=O)[C@H](Cc1ccccc1)NC(=O)[C@H](Cc1ccc(O)cc1)NC(=O)[C@@H]1CSSC[C@H](N)C(=O)NCC(=O)N[C@@H](C)C(=O)NCC(=O)N[C@@H](Cc2ccccc2)C(=O)N[C@@H](Cc2cnc[nH]2)C(=O)N[C@@H](C(C)C)C(=O)N2CCC[C@H]2C(=O)N1)C(C)C)[C@@H](C)O)C(=O)N[C@@H](CO)C(=O)N[C@@H](Cc1ccccc1)C(=O)N[C@@H](Cc1ccc(O)cc1)C(=O)NCC(=O)O (H-CGAGFHVPCYFVGRGTPISFYG-OH; disulfide 1-9) | inactive | inactive | inactive | inactive | inactive | inactive | inactive | inactive | inactive | inactive | inactive | inactive | inactive | inactive | inactive |  | > 90 | > 90 | Stability [16]: Unstable; Stability [17]: Unstable; MBC [18]: 62.5 µM (≈ 146 µg/mL); MIC [19]: 30 µM (≈ 70 µg/mL); inhibition [20]: inactive; Stability [21]: Unstable
CC[C@H](C)[C@H](NC(=O)CNC(=O)[C@@H](NC(=O)[C@H](Cc1ccccc1)NC(=O)[C@H](Cc1ccc(O)cc1)NC(=O)[C@@H]1CSSC[C@H](N)C(=O)NCC(=O)N[C@@H](C)C(=O)NCC(=O)N[C@@H](CCCCN)C(=O)N[C@@H](C(C)C)C(=O)N2CCC[C@H]2C(=O)N1)C(C)C)C(=O)NCC(=O)N[C@H](C(=O)N1CCC[C@H]1C(=O)N[C@H](C(=O)N[C@@H](CO)C(=O)N[C@@H](Cc1ccccc1)C(=O)N[C@@H](CCC(=O)O)C(=O)NCC(=O)O)[C@@H](C)CC)[C@@H](C)O (H-CGAGKVPCYFVGIGTPISFEG-OH; disulfide 1-8) | inactive | inactive | inactive | inactive | inactive | inactive | inactive | inactive | inactive | inactive | inactive | inactive | inactive | inactive | inactive | inactive | 75 | 75 | 
CC[C@H](C)[C@H](NC(=O)[C@@H]1CCCN1C(=O)CNC(=O)CNC(=O)[C@H](CCCNC(=N)N)NC(=O)CNC(=O)[C@@H](NC(=O)[C@H](Cc1ccccc1)NC(=O)[C@H](Cc1ccc(O)cc1)NC(=O)[C@@H]1CSSC[C@H](N)C(=O)NCC(=O)N[C@@H](C)C(=O)N[C@@H](Cc2ccccc2)C(=O)N[C@@H](Cc2cnc[nH]2)C(=O)N[C@@H](C(C)C)C(=O)N2CCC[C@H]2C(=O)N1)C(C)C)C(=O)N[C@@H](CO)C(=O)N[C@@H](Cc1ccccc1)C(=O)O (H-CGAFHVPCYFVGRGGPISF-OH; disulfide 1-8) | inactive | inactive | inactive | inactive | inactive | inactive | inactive | inactive | inactive | inactive | inactive | inactive | inactive | inactive | inactive | inactive | > 90 | > 90 | 
